# From ChEMBL document CHEMBL4813992, “Ring closure strategy leads to potent RIPK3 inhibitors” (Eur J Med Chem, 2021)
# Calls of active or inactive are those of the source. The rule behind the calls is not given here.
# Columns and labels:
# [1] = tested on: HT-29; test: Anti-necroptotic activity in human HT-29 cells assessed as inhibition of TNFalpha/Z-VAD-fmk (TSZ)-induced necroptosis by measuring increase in cell viability by celltiter-glo luminescent cell viability assay; format: functional, cell-based
# Method in brief: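 HT-29 cells or MEFs were pretreated with compound or DMSO for 1 h, then stimulated with TNF (20 ng/mL), Smac mimetic (100 nM) and z-VAD. Viability was read as ATP level by CellTiter-Glo (24 h per methods; 40 h per legends). EC50 is the geometric mean of at least two runs ± SEM.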
# [2] = tested on: HT-29; test: Cytotoxicity against human HT-29 cells assessed as cell death at 20 uM by celltiter-glo luminescent cell viability assay; format: cell-based; conditions: ht-29, 20 µM
# Method in brief: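 HT-29 cells were given a compound concentration gradient without TSZ stimulation. Viability was read as ATP level by luminescence. Cell death above 30% at 20 µM was scored as significant toxicity.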
# [3] = target: Activin receptor type-1B (Homo sapiens, UniProt P36896); test: Inhibition of human ALK4 using ATP as substrate incubated for 120 mins by ADP-glo based luminescence assay
# Sequence of Activin receptor type-1B (P36896 whole entry): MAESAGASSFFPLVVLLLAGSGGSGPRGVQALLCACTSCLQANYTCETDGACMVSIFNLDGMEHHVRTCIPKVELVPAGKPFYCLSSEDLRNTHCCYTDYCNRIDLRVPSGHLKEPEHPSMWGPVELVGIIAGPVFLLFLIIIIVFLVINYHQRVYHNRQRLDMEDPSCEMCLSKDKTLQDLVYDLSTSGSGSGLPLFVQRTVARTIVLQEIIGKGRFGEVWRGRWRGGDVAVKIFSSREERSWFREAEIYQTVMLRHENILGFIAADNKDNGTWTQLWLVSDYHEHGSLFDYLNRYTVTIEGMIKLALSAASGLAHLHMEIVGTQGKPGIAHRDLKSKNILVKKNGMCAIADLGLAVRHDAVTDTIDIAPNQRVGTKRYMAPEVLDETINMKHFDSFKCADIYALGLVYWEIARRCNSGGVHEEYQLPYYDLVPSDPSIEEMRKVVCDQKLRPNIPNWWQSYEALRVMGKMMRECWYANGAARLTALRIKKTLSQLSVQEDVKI
# [4] = target: Receptor-interacting serine/threonine-protein kinase 2 (Homo sapiens) (UniProt O43353); test: Inhibition of RIPK2 (unknown origin) at 10 uM
# Sequence of Receptor-interacting serine/threonine-protein kinase 2 (Homo sapiens) (O43353 whole entry): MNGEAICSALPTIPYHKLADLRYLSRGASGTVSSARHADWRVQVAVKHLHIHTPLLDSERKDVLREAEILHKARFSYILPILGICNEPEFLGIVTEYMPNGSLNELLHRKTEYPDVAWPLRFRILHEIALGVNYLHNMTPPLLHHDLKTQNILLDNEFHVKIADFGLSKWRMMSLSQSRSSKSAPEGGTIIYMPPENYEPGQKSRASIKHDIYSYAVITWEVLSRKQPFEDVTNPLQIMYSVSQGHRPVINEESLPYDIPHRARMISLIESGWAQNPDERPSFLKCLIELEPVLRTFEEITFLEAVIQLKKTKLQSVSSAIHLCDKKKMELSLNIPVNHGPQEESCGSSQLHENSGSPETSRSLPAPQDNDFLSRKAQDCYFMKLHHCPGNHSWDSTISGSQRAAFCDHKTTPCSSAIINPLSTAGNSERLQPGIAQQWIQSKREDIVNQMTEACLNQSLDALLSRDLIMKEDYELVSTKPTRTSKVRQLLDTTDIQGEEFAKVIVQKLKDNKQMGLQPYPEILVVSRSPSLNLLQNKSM
# [5] = tested on: MEF; test: Anti-necroptotic activity in mouse MEF cells assessed as inhibition of TNFalpha/Smac mimetic/Z-VAD-fmk (TSZ)-induced necroptosis by measuring increase in cell viability by celltiter-glo luminescent cell viability assay
# [6] = target: Serine/threonine-protein kinase B-raf (Homo sapiens, UniProt P15056); test: Inhibition of BRAF (unknown origin) in presence of ATP by Lanthascreen TR-FRET assay
# [7] = Protein binding in human plasma by LC-MS/MS analysis; format: ADME, cell-free; conditions: read-out: PPB (converted)
# [8] = Apparent permeability of the compound across apical to basolateral side in human Caco-2 cells; format: ADME, cell-based; conditions: read-out: permeability
# [9] = target: CYP1A2 (Homo sapiens, UniProt P05177); test: Inhibition of CYP1A2 (unknown origin) at 10 uM incubated for 20 mins by LC-MS/MS analysis; format: ADME
# [10] = Efflux ratio of apparent permeability across basolateral to apical side over apical to basolateral side in human Caco-2 cells; format: ADME, cell-based
# [11] = target: Phosphatidylinositol 4,5-bisphosphate 3-kinase catalytic subunit alpha isoform (Homo sapiens, UniProt P42336); test: Inhibition of human PI3Kalpha using ATP as substrate at 25 uM incubated for 60 mins by ADP-glo based luminescence assay
# Sequence of Phosphatidylinositol 4,5-bisphosphate 3-kinase catalytic subunit alpha isoform (P42336 whole entry, canonical isoform): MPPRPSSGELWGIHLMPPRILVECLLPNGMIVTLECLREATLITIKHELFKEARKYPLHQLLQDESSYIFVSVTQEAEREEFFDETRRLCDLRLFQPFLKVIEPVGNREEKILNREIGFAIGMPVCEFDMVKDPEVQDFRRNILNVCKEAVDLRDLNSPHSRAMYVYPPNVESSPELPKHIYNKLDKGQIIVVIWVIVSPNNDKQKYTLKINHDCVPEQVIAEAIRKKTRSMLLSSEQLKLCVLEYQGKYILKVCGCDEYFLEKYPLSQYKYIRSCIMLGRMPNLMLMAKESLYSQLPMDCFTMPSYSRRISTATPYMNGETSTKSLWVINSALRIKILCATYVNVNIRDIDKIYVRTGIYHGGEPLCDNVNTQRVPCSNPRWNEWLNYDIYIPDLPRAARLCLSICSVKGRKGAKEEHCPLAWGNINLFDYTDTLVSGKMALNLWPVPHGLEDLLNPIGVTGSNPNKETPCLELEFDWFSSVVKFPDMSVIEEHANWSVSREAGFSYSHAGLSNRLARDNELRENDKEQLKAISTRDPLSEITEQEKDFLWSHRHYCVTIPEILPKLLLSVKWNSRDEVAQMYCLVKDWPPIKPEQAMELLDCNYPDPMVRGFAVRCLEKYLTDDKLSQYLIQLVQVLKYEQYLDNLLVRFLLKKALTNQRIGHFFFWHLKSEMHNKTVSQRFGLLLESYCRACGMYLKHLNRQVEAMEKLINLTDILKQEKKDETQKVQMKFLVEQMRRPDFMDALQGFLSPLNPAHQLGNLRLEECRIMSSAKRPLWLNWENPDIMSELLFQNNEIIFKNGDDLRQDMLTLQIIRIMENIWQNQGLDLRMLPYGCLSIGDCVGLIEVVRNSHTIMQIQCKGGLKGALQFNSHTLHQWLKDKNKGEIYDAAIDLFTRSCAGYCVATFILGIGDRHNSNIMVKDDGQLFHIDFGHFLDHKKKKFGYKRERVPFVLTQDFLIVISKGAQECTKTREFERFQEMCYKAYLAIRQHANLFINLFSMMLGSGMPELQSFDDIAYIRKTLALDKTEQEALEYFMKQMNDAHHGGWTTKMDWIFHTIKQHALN
# [12] = Protein binding in rat plasma by LC-MS/MS analysis; format: ADME, cell-free; conditions: read-out: PPB (converted)
# [13] = target: CDK4/Cyclin D3 (Homo sapiens, UniProt P11802); test: Inhibition of CDK4/Cyclin D3 (unknown origin) using FAM-labeled peptide as substrate preincubated for 10 mins followed by substrate addition measured after 60 mins in presence of ATP by caliper mobility shift assay; format: protein-complex assay
# [14] = target: Platelet-derived growth factor receptor alpha (Homo sapiens, UniProt P16234); test: Inhibition of PDGFRA (unknown origin) using FAM-labeled peptide as substrate preincubated for 10 mins followed by substrate addition measured after 60 mins in presence of ATP by caliper mobility shift assay
# [15] = Metabolic stability in human liver microsomes assessed as half life by LC-MS/MS analysis; format: ADME, Microsome
# [16] = target: CYP2D6 (Homo sapiens, UniProt P10635); test: Inhibition of CYP2D6 (unknown origin) at 10 uM incubated for 20 mins by LC-MS/MS analysis; format: ADME
# [17] = target: CYP2C19 (Homo sapiens, UniProt P33261); test: Inhibition of CYP2C19 (unknown origin) at 10 uM incubated for 20 mins by LC-MS/MS analysis; format: ADME
# [18] = target: T1, CYP3A4 (Homo sapiens, UniProt P08684); test: Inhibition of CYP3A4 (unknown origin) at 10 uM using midazolam as substrate incubated for 20 mins by LC-MS/MS analysis; format: ADME; conditions: probe midazolam
# T1 sequence (P08684 whole entry): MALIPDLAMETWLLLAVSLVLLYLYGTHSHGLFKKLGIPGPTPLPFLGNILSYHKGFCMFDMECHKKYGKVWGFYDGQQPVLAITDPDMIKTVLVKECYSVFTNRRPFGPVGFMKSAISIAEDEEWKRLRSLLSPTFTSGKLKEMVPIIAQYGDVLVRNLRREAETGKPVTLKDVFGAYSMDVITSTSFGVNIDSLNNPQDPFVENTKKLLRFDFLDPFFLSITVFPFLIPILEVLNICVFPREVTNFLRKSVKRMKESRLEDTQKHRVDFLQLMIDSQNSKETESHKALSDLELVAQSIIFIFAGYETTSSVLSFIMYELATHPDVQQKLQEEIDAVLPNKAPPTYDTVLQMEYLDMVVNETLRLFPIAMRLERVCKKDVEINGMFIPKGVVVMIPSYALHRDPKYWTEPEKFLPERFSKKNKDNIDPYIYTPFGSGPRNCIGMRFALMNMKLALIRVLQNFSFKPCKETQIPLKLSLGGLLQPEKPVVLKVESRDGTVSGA
# [19] = Metabolic stability in human liver microsomes assessed as intrinsic clearance by LC-MS/MS analysis; format: ADME, Microsome
# [20] = Apparent permeability of the compound across basolateral to apical side in human Caco-2 cells; format: ADME, cell-based; conditions: read-out: permeability
# [21] = target: Voltage-gated inwardly rectifying potassium channel KCNH2 (Homo sapiens, UniProt Q12809); test: Inhibition of human ERG expressed in CHO-K1 cells by QPatch - automated patch-clamp technology; format: cell-based
# [22] = target: Receptor-interacting serine/threonine-protein kinase 3 (Homo sapiens, UniProt Q9Y572); test: Binding affinity to human wild type RIPK3 (M1/Q307) expressed in bacterial expression system by Kinomescan method
# Sequence of Receptor-interacting serine/threonine-protein kinase 3 (Q9Y572 whole entry): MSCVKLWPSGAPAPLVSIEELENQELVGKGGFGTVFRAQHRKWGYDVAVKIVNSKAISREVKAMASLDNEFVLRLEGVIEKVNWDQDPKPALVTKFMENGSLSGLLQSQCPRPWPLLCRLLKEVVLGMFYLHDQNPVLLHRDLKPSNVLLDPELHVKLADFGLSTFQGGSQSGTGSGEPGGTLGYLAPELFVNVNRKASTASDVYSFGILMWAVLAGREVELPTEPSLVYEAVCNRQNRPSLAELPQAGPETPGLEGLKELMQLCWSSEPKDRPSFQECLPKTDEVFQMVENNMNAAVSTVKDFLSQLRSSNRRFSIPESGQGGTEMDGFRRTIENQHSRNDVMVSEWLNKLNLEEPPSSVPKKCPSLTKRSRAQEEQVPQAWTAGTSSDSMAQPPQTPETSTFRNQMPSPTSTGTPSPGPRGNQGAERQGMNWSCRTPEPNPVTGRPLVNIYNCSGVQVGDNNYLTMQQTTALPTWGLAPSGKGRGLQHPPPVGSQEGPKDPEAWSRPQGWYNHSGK
# Method in brief: (§1)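 KINOMEscan competition binding assay. Kinases were expressed as tags on T7 phage grown in E. coli BL21, or produced in HEK-293 cells and DNA-tagged. Kinase, ligand-loaded streptavidin beads and compound were combined in binding buffer (20% SeaBlock, 0.17x PBS, 0.05% Tween 20, 6 mM DTT) for 1 h at room temperature with shaking. Bound kinase was read by qPCR.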
# [23] = target: Mixed lineage kinase domain-like protein (Homo sapiens) (UniProt Q8NB16); test: Inhibition of MLKL (unknown origin) polymerization
# [24] = Metabolic stability in mouse liver microsomes assessed as intrinsic clearance by LC-MS/MS analysis; format: ADME, Microsome
# [25] = tested on: Mus musculus; test: Anti-necroptosis activity against TNFalpha-induced C57BL/6J mouse systemic inflammatory response syndrome model assessed as reduction in lethal shock at 5 mg/kg, ip measured after 15 mins; format: functional, organism-based
# Method in brief: (§2)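 C57BL/6 mice were given vehicle (sterile PBS with 40% PEG400) or compound at 5 mg/kg i.p. about 15 min before i.v. mouse TNFa ([…]). Body temperature and survival were monitored. Temperature changes are shown as means ± SEM per group.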
# [26] = Metabolic stability in mouse liver microsomes assessed as half life by LC-MS/MS analysis; format: ADME, Microsome
# [27] = tested on: Mus musculus; test: Antiinflammatory activity in TNFalpha-induced C57BL/6J mouse systemic inflammatory response syndrome model assessed as reduction in IL-6 production in serum at 5 mg/kg, ip measured 4 hrs after TNFalpha stimulation by ELISA; format: functional, organism-based
# Method in brief: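 C57BL/6 mice were dosed i.p. at 5 mg/kg in PBS/40% PEG400 about 15 min before i.v. mouse TNFa ([…]). Mice were killed 4 h after TNFa and serum IL-6 was measured by ELISA.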
# [28] = target: Epidermal growth factor receptor (Homo sapiens, UniProt P00533); test: Inhibition of EGFR (unknown origin) using FAM-labeled peptide as substrate preincubated for 10 mins followed by substrate addition measured after 60 mins in presence of ATP by caliper mobility shift assay
# Sequence of Epidermal growth factor receptor (P00533 whole entry): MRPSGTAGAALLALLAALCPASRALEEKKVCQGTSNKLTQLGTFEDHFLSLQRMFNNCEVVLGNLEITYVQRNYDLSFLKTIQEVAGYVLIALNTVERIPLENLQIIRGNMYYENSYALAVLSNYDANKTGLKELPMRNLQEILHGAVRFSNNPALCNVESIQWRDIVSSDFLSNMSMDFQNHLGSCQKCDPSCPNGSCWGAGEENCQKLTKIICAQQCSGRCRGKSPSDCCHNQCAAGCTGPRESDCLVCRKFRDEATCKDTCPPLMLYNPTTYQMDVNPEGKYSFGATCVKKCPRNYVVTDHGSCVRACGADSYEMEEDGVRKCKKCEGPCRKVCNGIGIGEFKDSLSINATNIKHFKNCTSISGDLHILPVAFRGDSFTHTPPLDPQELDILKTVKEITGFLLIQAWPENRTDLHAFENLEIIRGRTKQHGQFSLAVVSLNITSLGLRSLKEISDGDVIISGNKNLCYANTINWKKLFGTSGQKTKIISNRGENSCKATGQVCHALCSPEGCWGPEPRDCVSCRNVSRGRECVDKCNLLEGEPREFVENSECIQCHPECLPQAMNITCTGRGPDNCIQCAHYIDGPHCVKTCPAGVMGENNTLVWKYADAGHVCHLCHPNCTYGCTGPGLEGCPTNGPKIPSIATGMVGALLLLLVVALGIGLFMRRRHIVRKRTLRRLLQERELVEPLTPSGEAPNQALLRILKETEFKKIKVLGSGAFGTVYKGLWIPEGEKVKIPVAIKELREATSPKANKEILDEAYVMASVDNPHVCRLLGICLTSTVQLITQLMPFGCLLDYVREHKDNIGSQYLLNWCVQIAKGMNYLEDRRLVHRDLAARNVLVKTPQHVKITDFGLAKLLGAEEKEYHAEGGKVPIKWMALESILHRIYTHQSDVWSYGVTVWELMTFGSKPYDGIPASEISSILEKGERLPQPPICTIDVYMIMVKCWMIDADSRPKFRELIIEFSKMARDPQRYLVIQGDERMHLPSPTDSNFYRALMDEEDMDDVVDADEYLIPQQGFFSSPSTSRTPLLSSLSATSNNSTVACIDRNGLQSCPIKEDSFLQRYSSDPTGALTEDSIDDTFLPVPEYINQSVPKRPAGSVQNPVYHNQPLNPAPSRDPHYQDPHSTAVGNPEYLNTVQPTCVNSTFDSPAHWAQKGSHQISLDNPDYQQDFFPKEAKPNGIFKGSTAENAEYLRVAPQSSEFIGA
# [29] = target: CYP2C9 (Homo sapiens, UniProt P11712); test: Inhibition of CYP2C9 (unknown origin) at 10 uM incubated for 20 mins by LC-MS/MS analysis; format: ADME
# Sequence of CYP2C9 (P11712 whole entry): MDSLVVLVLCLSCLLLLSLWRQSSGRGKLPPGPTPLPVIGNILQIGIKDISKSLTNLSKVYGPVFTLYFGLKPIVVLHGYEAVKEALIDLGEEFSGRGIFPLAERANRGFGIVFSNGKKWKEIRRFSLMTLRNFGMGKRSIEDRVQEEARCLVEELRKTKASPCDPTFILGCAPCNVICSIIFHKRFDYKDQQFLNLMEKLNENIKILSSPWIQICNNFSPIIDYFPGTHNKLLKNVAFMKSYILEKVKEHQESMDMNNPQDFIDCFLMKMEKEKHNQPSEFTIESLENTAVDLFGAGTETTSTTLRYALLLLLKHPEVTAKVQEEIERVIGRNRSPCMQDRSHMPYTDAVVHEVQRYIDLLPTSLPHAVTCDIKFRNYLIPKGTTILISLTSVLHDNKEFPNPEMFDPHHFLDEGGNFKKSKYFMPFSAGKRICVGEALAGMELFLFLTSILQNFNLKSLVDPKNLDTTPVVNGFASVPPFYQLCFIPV
# [30] = target: Receptor-interacting serine/threonine-protein kinase 1 (Homo sapiens, UniProt Q13546); test: Binding affinity to human wild type RIPK1 (M1/K305) expressed in bacterial expression system by Kinomescan method; method in brief: as §1
# [31] = tested on: Mus musculus; test: Anti-necroptosis activity against TNFalpha-induced C57BL/6J mouse systemic inflammatory response syndrome model assessed as reduction in hypothermia at 5 mg/kg, ip measured after 15 mins; format: functional, organism-based; method in brief: as §2
# [32] = target: T1, CYP3A4; test: Inhibition of CYP3A4 (unknown origin) at 10 uM using testosterone as substrate incubated for 20 mins by LC-MS/MS analysis; format: ADME; conditions: probe testosterone
# [33] = target: Serine/threonine-protein kinase mTOR (Homo sapiens, UniProt P42345); test: Inhibition of mTOR (unknown origin) using ATP as substrate after 60 mins by Lance ultra assay
# [34] = target: Receptor-interacting serine/threonine-protein kinase 1 (Homo sapiens) (UniProt Q13546); test: Inhibition of human RIPK1 using ATP and substrate at 10 uM incubated for 120 mins by ADP-glo based luminescence assay
# [35] = Protein binding in mouse plasma by LC-MS/MS analysis; format: ADME, cell-free; conditions: read-out: PPB (converted)
compound,measurement,setting,value
CC1(C)C(=O)c2cc3nccc(Nc4n[nH]c5ccc(F)cc45)c3cc2S1(=O)=O,EC50,[1],> 20000 nM
O=S1(=O)CC2(COC2)c2cc3nccc(Nc4ccc5scnc5c4)c3cc21,EC50,[1],> 20000 nM
Cc1n[nH]c(Nc2ccnc3cc4c(cc23)S(=O)(=O)C(C)(C)C4=O)c1C,EC50,[1],> 20000 nM
C=C1c2cc3nccc(Nc4ccc5scnc5c4)c3cc2S(=O)(=O)C1(C)C,EC50,[1],1030 nM
O=C1CS(=O)(=O)c2cc3c(Nc4ccc5scnc5c4)ccnc3cc21,EC50,[1],3810 nM
CC1(C)C(=O)c2cc3nccc(Nc4cc(O)ccc4F)c3cc2S1(=O)=O,EC50,[1],330 nM
same,Activity,[2],> 30%
O=C(O)c1ccc(-c2nc(-c3ccc4c(c3)OCO4)c(-c3ccccn3)[nH]2)cc1,IC50,[3],158 nM
CC1(C)C(O)(C2CC2)c2cc3nccc(Nc4ccc5scnc5c4)c3cc2S1(=O)=O (stereo not drawn),EC50,[1],> 20000 nM
CC1COC2(CS(=O)(=O)c3cc4c(Nc5ccc6scnc6c5)ccnc4cc32)O1 (stereo not drawn),EC50,[1],1070 nM
O=S1(=O)CCc2cc3nccc(Nc4ccc5scnc5c4)c3cc21,EC50,[1],2280 nM
CC1(O)c2cc3nccc(Nc4ccc5scnc5c4)c3cc2S(=O)(=O)C1(C)C (stereo not drawn),EC50,[1],> 20000 nM
CC1(C)C(O)c2cc3nccc(Nc4ccc5scnc5c4)c3cc2S1(=O)=O (stereo not drawn),EC50,[1],2190 nM
Cc1ccc(O)cc1Nc1ccnc2cc3c(cc12)S(=O)(=O)C(C)(C)C3=O,EC50,[1],430 nM
same,Activity,[2],> 30%
CC1(C)C(=O)c2cc3nccc(Nc4ccc5scnc5c4)c3cc2S1(=O)=O,EC50,[1],2230 nM
CC1(C)C(=O)c2cc3nccc(Nc4cc(O)c(F)cc4F)c3cc2S1(=O)=O,EC50,[1],1030 nM
same,Activity,[2],> 30%
CCC1(C)C(=O)c2cc3nccc(Nc4ccc5scnc5c4)c3cc2S1(=O)=O (stereo not drawn),EC50,[1],> 20000 nM
CC1(CC2CC2)C(=O)c2cc3nccc(Nc4ccc5scnc5c4)c3cc2S1(=O)=O (stereo not drawn),EC50,[1],> 20000 nM
O=S1(=O)CC2(CCCO2)c2cc3nccc(Nc4ccc5scnc5c4)c3cc21 (stereo not drawn),EC50,[1],3960 nM
CC(C)S(=O)(=O)c1ccc2nccc(Nc3ccc4scnc4c3)c2c1,EC50,[1],1510 nM
same,inhibition,[4],Active
same,EC50,[5],2510 nM
O=S1(=O)CC2(OCCO2)c2cc3nccc(Nc4ccc5scnc5c4)c3cc21,EC50,[1],420 nM
same,IC50,[6],1360 nM
same,fraction unbound,[7],0.029
same,IC50,[3],3740 nM
same,Papp A→B,[8],35.2 ×10⁻⁶ cm/s
same,"inhibition at 20 min, 10 µM",[9],37%
same,efflux ratio,[10],0.72
same,IC50,[11],7770 nM
same,fraction unbound,[12],0.013
same,IC50,[13],> 10000 nM
same,IC50,[14],152 nM
same,half-life,[15],28.8 min
same,"inhibition at 20 min, 10 µM",[16],-5.26%
same,"inhibition at 20 min, 10 µM",[17],19.9%
same,"inhibition at 20 min, 10 µM",[18],-13.7%
same,CLH,[19],60.5 mL/min/kg
same,Papp B→A,[20],25.3 ×10⁻⁶ cm/s
same,IC50,[21],> 30000 nM
same,Kd,[22],7.2 nM
same,inhibition,[23],inactive
same,CLH,[24],269 mL/min/kg
same,inhibition,[4],Active
same,Activity,[25],Active
same,half-life,[26],20.3 min
same,EC50,[5],540 nM
same,Activity,[27],Active
same,IC50,[28],> 10000 nM
same,"inhibition at 20 min, 10 µM",[29],-6.33%
same,Kd,[30],5950 nM
same,Activity,[31],Active
same,"inhibition at 20 min, 10 µM",[32],9.6%
same,IC50,[33],> 10000 nM
same,inhibition,[34],inactive
same,fraction unbound,[35],0.027
